Where two headings read alike, the source gives them in different places.
Legend:
[1] = subcutaneous once-daily liraglutide; cited from earlier work
plasma protein = experiment: Plasma protein binding of SNAC; type: in vitro ADME, human
Method in brief: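 Plasma protein binding measured ex vivo by rapid equilibrium dialysis on blood drawn 30 minutes after the day-10 dose. Subjects with normal hepatic function or mild, moderate or severe hepatic impairment received the oral semaglutide/SNAC co-formulation for 10 consecutive days. Food and liquid were withheld for 30 minutes post-dose. The read-out is the fraction of unbound SNAC per subject, summarised as a median per group.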

[2] = Urine bioanalysis / renal clearance of semaglutide and SNAC; type: in vivo, human; settings: for CLR (renal clearance): SNAC after 10th dose, geometric mean (CV)
Method in brief: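 Urine was collected before dosing on day 1 and in fractions after the day-10 dose (0–4, 4–8, 16–24 and 24–36 h) and stored at −20°C. 1% Triton X-100 was added at 1 part per 9 parts urine. Semaglutide and SNAC were measured by the plasma LC-MS/MS assays, with ranges corrected by a factor of 1.111. Renal clearance was reported as the geometric mean (CV) per hepatic function group.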

[3] = type: in vivo, human; settings: for CL/F (total apparent clearance): SNAC after 10th dose, geometric mean (CV)
Method in brief: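 Adults with hepatic function graded by Child-Pugh took one oral tablet daily for 10 days: 5 mg for 5 days, then 10 mg for 5 days. Each tablet held 300 mg SNAC and was taken with 120 mL water after a ≥6 h fast. Plasma was sampled within 24 h after dosing on days 1 and 10 into K3-EDTA and stored at −20°C. LC-MS/MS used in-line solid-phase preparation and internal-standard peak area ratios, with an LLOQ of 5.00 ng/mL.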

[4] = mild hepatic impairment (n = 12)
[5] = moderate hepatic impairment (n = 12)
[6] = normal hepatic function (n = 24)
[7] = severe hepatic impairment (n = 8)

**Q.** Which “Drug exposure with impaired liver function” value [1] does the source give for liraglutide here?
**A.** Its value is “not increased”.

**Q.** For `O=C([O-])CCCCCCCNC(=O)c1ccccc1O.[Na+]` [SNAC, sodium N‐(8‐[2‐hydroxybenzoyl]amino) caprylate], which “Median fraction of unbound SNAC” value (plasma protein; across the hepatic function groups, samples 30 minutes after dosing on day 10) is on record?
**A.** Its value is “less than 1%”.

**Q.** What about the “Plasma protein binding of SNAC” value (plasma protein; all subjects across hepatic function groups) of the same compound?
**A.** The value was “more than 99%”.

**Q.** What about the “CLR (renal clearance)” value [2, 4] of the same compound?
**A.** The value was 0.075 (125.3) L/h.

**Q.** What about the “CLR (renal clearance)” value [2, 5] of the same compound?
**A.** The value was 0.054 (73.98) L/h.

**Q.** What about the “CLR (renal clearance)” value [2, 6] of the same compound?
**A.** The value was 0.076 (109.0) L/h.

**Q.** And the “CLR (renal clearance)” value [2, 7]?
**A.** Its value is 0.111 (88.52) L/h.

**Q.** And the “Estimated mean CLR of SNAC, range across groups” value ([2]; range of estimated means with 95%CI across hepatic function groups)?
**A.** The value was 0.052 [95%CI, 0.036–0.076]–0.096 [95%CI, 0.059–0.157] L/h.

**Q.** What about the “CL/F (total apparent clearance)” value [3, 4] of the same compound?
**A.** The value was 195.6 (24.2) L/h.

**Q.** What about the “CL/F (total apparent clearance)” value [3, 5] of the same compound?
**A.** The value was 105.1 (63.1) L/h.

**Q.** What about the “CL/F (total apparent clearance)” value [3, 6] of the same compound?
**A.** Its value is 275.8 (27.9) L/h.

**Q.** What about the “CL/F (total apparent clearance)” value [3, 7] of the same compound?
**A.** Its value is 78.5 (36.4) L/h.

**Q.** What about the “Median tmax of SNAC” value ([3]; across the 4 hepatic function groups) of the same compound?
**A.** Its value is “approximately 0.5 hours”.

**Q.** And the “Accumulation of SNAC” value ([3]; day 1 vs day 10 exposure, any hepatic function group)?
**A.** The value was “No accumulation”.

**Q.** Which “Semaglutide in urine samples” value ([2]; subjects with normal hepatic function and all hepatic impairment groups) does the source give for `CC[C@H](C)[C@H](NC(=O)[C@H](Cc1ccccc1)NC(=O)[C@H](CCC(=O)O)NC(=O)[C@H](CCCCNC(=O)COCCOCCNC(=O)COCCOCCNC(=O)CC[C@H](NC(=O)CCCCCCCCCCCCCCCCC(=O)O)C(=O)O)NC(=O)[C@H](C)NC(=O)[C@H](C)NC(=O)[C@H](CCC(N)=O)NC(=O)CNC(=O)[C@H](CCC(=O)O)NC(=O)[C@H](CC(C)C)NC(=O)[C@H](Cc1ccc(O)cc1)NC(=O)[C@H](CO)NC(=O)[C@H](CO)NC(=O)[C@@H](NC(=O)[C@H](CC(=O)O)NC(=O)[C@H](CO)NC(=O)[C@@H](NC(=O)[C@H](Cc1ccccc1)NC(=O)[C@@H](NC(=O)CNC(=O)[C@H](CCC(=O)O)NC(=O)C(C)(C)NC(=O)[C@@H](N)Cc1cnc[nH]1)[C@@H](C)O)[C@@H](C)O)C(C)C)C(=O)N[C@@H](C)C(=O)N[C@@H](Cc1c[nH]c2ccccc12)C(=O)N[C@@H](CC(C)C)C(=O)N[C@H](C(=O)N[C@@H](CCCNC(=N)N)C(=O)NCC(=O)N[C@@H](CCCNC(=N)N)C(=O)NCC(=O)O)C(C)C` [Semaglutide, reference compound] here?
**A.** Its value is “not detected”.
